Data reported in ChEMBL document CHEMBL4513216, “Probing the Open Global Health Chemical Diversity Library for Multistage-Active Starting Points for Next-Generation Antimalarials” (ACS Infect Dis, 2020).

Assay: Toxicity liver stage against HepG2, at 10uM
Assay type: cell-based
Parameters: test concentration 10 uM, cell line HepG2-A16-CD81EGFP
Conditions: human, HepG2-A16-CD81EGFP cells; read-out: INHIBITION
Summary of the method: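 Uninfected HepG2-A16-CD81EGFP cells, 3 × 10^3 per well, 1536-well, plated on prespotted compound at 10 μM final, parasite-free screening media added to match infected plates; puromycin 10 μM positive, DMSO 0.5% negative; run in parallel with 48 h PbLuc assay at 37 °C, 5% CO2; viability by CellTiter-Glo luminescence, normalized to controls.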
Compound `O=C(c1cccnc1)N1CCC2(CC1)CN(c1ccccn1)CCO2` has a cytotoxicity at 10 µM of -69.5%. `O=C(NCC(O)c1cccs1)c1sccc1OC(F)F` (stereo unspecified) gave a cytotoxicity at 10 µM of -2.45%. Compound `CCS(=O)(=O)N1CCc2c(CN3CCOCC3)cncc2C1` has a cytotoxicity at 10 µM of 4.35%. For `c1cc(CN2CCc3cncnc3C2)c2c(c1)OCCO2`, the cytotoxicity at 10 µM was -3.67%. With `Cc1cccc(C(=O)NCCCN2CCc3ccccc3C2)c1C` the cytotoxicity at 10 µM was -4.71%. With `Cc1noc(C(C)C)c1C(=O)NCc1ccc(N(C)C)c(F)c1` the cytotoxicity at 10 µM was 1.17%. `Cc1ccc(CNC(=O)N2CCc3ccccc3C2CO)s1` (stereo unspecified) gave a cytotoxicity at 10 µM of 2%. `Cc1cc(NC2CC3(CCN(Cc4csc(C)n4)C3)C2)ncn1` (stereo unspecified) showed a cytotoxicity at 10 µM of -2.34%. Compound `Cn1ccnc1CCNS(=O)(=O)Cc1cccc(C#N)c1` has a cytotoxicity at 10 µM of 0.867%. In the case of `CC(C)n1cnnc1C1CCCN(S(=O)(=O)CCCC#N)C1` (stereo unspecified), the cytotoxicity at 10 µM is reported as -3.46%. `O=C(NCCc1ccncc1)c1cccc(S(=O)(=O)NC2CCOC2)c1` (stereo unspecified) showed a cytotoxicity at 10 µM of 4.93%. For `CC(=O)c1ccc(C(=O)N2CCC(c3cc(O)nc(C)n3)CC2)s1`, the cytotoxicity at 10 µM was 1.3%. `CCOCC1CN(C(=O)[C@H]2CCCO2)Cc2nnn(CC3CC3)c21` (stereo partly specified) showed a cytotoxicity at 10 µM of -1.99%. Compound `O=C(NC1CCC1)C1CCC2(CN(C(=O)c3ccco3)C2)O1` (stereo unspecified) has a cytotoxicity at 10 µM of -144%. `N#CC(NC(=O)CNC(=O)c1ccccc1)c1ccsc1` (stereo unspecified) showed a cytotoxicity at 10 µM of 1.8%. For `CCCNCc1ccc(-c2cc(N)nc3[nH]ccc23)cc1`, the cytotoxicity at 10 µM was 19.8%. With `CCC1=N[C@@]2(CC[C@@H]3CN(Cc4ccccc4C)C[C@@H]32)C(=O)N1C` the cytotoxicity at 10 µM was -107%. `CC(=O)N1C[C@@H](c2ccsc2)[C@@H]2CN(CC3CCCCC3)CC[C@@H]21` gave a cytotoxicity at 10 µM of -7.99%. For `CN(C)C(CNC(=O)c1nc(N2CCCC2)ncc1Cl)c1ccco1` (stereo unspecified), the cytotoxicity at 10 µM was 5.92%. In the case of `Cc1ncnc2c1CCN(C(=O)c1cccnc1)CC2`, the cytotoxicity at 10 µM is reported as 8.36%. With `CNc1cncc(C2CCN(S(C)(=O)=O)CC2)n1` the cytotoxicity at 10 µM was 3.54%. `COc1cccc2c3c(c(=O)n(C)c12)CCC(C)(C)O3` showed a cytotoxicity at 10 µM of 0.55%. In the case of `CC(C)CCNc1nnc(C(C)C)s1`, the cytotoxicity at 10 µM is reported as -10.6%. In the case of `Cc1occc1C(=O)NCC(=O)NCCOc1ccc2c(c1)CCC2`, the cytotoxicity at 10 µM is reported as -2.83%. In the case of `CC(C)c1ncc2c(n1)CN(CC(=O)Nc1ccncc1)CC2`, the cytotoxicity at 10 µM is reported as -3.23%. `O=C(N[C@@H]1CN[C@@H]2CCCO[C@@H]21)c1cscn1` showed a cytotoxicity at 10 µM of -8.69%. In the case of `CC(NC(=O)Nc1cccnc1N1CCCC1)c1nncn1C` (stereo unspecified), the cytotoxicity at 10 µM is reported as -10.1%. In the case of `C=C(C)COc1ccccc1NC(=O)N1CCOCC1CO` (stereo unspecified), the cytotoxicity at 10 µM is reported as -4.1%. With `COc1c(F)cc(NC(=O)NCc2nncn2C2CC2)cc1F` the cytotoxicity at 10 µM was -4.7%. `CCc1cnc(CNC(=O)N2CCCC(c3ncc[nH]3)C2)s1` (stereo unspecified) showed a cytotoxicity at 10 µM of 8.2%. In the case of `CN(Cc1ccco1)C(=O)NC1CCCN(c2ncccn2)C1` (stereo unspecified), the cytotoxicity at 10 µM is reported as -13.6%. For `Cc1n[nH]c(C2CN(C(=O)Cn3ccccc3=O)CCO2)n1` (stereo unspecified), the cytotoxicity at 10 µM was 5.75%. `CN1CCN(Cc2n[nH]c(=O)n2CC2CCCCC2)CC1` gave a cytotoxicity at 10 µM of -47.9%. For `COCC1CN(CC2CC2)Cc2ncn(CC3CC3)c21` (stereo unspecified), the cytotoxicity at 10 µM was 4.42%. Compound `CN1CCC(Nc2ccc(Cl)cc2OCC(F)(F)F)C1=O` (stereo unspecified) has a cytotoxicity at 10 µM of 5.02%. `COc1ccc(COCC(O)CN(C)c2ccc(C)cc2C)cc1` (stereo unspecified) gave a cytotoxicity at 10 µM of 1.6%. For `CN1CC(=O)N(c2cccc(F)c2)CC12CCN(S(=O)(=O)C1CC1)C2` (stereo unspecified), the cytotoxicity at 10 µM was -71.8%. In the case of `Cc1cc(CN2C[C@@H]3COC[C@]3(CNC(=O)N3CCCC3)C2)no1`, the cytotoxicity at 10 µM is reported as -77.5%. `Cn1cc(C[C@H]2[C@H](O)CCN2CC2CCOCC2)cn1` gave a cytotoxicity at 10 µM of -65.7%. For `Cc1nn(C)cc1NC(=O)CC1CCN(C(=O)Cc2ccccc2)CC1`, the cytotoxicity at 10 µM was 1.96%. With `Cn1nnnc1SC1CCc2ccccc2NC1=O` (stereo unspecified) the cytotoxicity at 10 µM was -3.22%. For `CCC1=NC(SCC(=O)c2ccc(Cl)cc2)c2cc(CC)sc2N1` (stereo unspecified), the cytotoxicity at 10 µM was 8.16%. In the case of `Cc1cnn(CC2CN(c3ncnc4c3CCC4)CCO2)c1` (stereo unspecified), the cytotoxicity at 10 µM is reported as 56.5%. `COc1nc2c(cc1C(=O)N1CCCCC1c1ccccn1)CCC2` (stereo unspecified) showed a cytotoxicity at 10 µM of -12.5%. Work on `Cc1cc(-c2cnc(N3CCN(C)CC3)nc2C(C)C)on1` yielded a cytotoxicity at 10 µM of -5.97%. `Cc1ccc(N2CCC3(CCN(C(=O)c4ccoc4)CC3)CC2)nn1` gave a cytotoxicity at 10 µM of -0.355%.
